Experiments:
[1] = AUC (0 to 24 hrs) in 12 […] old infants/toddlers measured on day 1 post dose; assay type: ADME, organism-based; design: time < 24 hr; details: human, plasma
[2] = species on record: Homo sapiens; experiment: Clearance in 12 […] old infants/toddlers measured on day 1 post dose; assay type: ADME, organism-based; details: in vivo
[3] = AUC (0 to 24 hrs) in 12-17 years old adolescents at 50 mg/m'2, iv dosed once daily measured on day 1 post dose; assay type: ADME, organism-based; design: time < 24 hr, route intravenous; details: human, plasma
[4] = AUC (0 to 24 hrs) in 12-17 years old adolescents at 50 mg/m'2, iv dosed once daily measured on day 4 post dose; assay type: ADME, organism-based; design: time < 24 hr, route intravenous; details: human, plasma
[5] = Cmax in plasma in infants/toddlers measured on day 1 post dose; details: human
[6] = Cmax in plasma of in 3 to 24 months old infants/toddlers measured on day 4 post dose; details: human
[7] = Cmax in plasma of 3-24 months old infants/toddlers at 50 mg/m'2, iv dosed once daily measured on day 4 post dose; assay type: ADME, organism-based; design: route intravenous; details: human
[8] = AUC (0 to 24 hrs) in adult human at 50 mg, iv dosed once daily measured on day 3 to 14 post dose; assay type: ADME, organism-based; design: dose 50 mg, time < 24 hr, route intravenous; details: plasma
[9] = test system: Homo sapiens; experiment: Clearance in 3-24 months old infants/toddlers at 50 mg/m'2, iv dosed once daily measured on day 1 post dose; assay type: ADME, organism-based; details: in vivo
[10] = AUC (0 to 24 hrs) in 2-11 years old children at 50 mg/m'2, iv dosed once daily measured on day 4 post dose; assay type: ADME, organism-based; design: time < 24 hr, route intravenous; details: human, plasma
[11] = AUC (0 to 24 hrs) in 20 […] old infants/toddlers measured on day 4 post dose; assay type: ADME, organism-based; design: time < 24 hr; details: human, plasma
[12] = AUC (0 to 24 hrs) in 3-24 months old infants/toddlers at 50 mg/m'2, iv dosed once daily measured on day 1 post dose; assay type: ADME, organism-based; design: time < 24 hr, route intravenous; details: human, plasma
[13] = test system: Homo sapiens; experiment: Clearance in adult human at 70 mg, iv dosed once daily measured on day 1 post dose; assay type: ADME, organism-based; details: in vivo
[14] = Cmax in plasma of in 10 […] old infants/toddlers measured on day 1 post dose; assay type: ADME, organism-based; details: human
[15] = species on record: Homo sapiens; experiment: Clearance in 17 […] old infants/toddlers measured on day 1 post dose; assay type: ADME, organism-based; details: in vivo
[16] = Cmax in plasma of adult human at 50 mg, iv dosed once daily measured on day 1 post dose; assay type: ADME, organism-based; design: dose 50 mg, route intravenous
[17] = species on record: Homo sapiens; experiment: Clearance in 3 to 24 months old infants/toddlers measured on day 1 post dose; details: in vivo
[18] = species on record: Homo sapiens; experiment: Clearance in infants/toddlers measured on day 1 post dose; details: in vivo
[19] = AUC (0 to 24 hrs) in 13 […] old infants/toddlers measured on day 4 post dose; assay type: ADME, organism-based; design: time < 24 hr; details: human, plasma
[20] = Cmax in plasma of adult human at 70 mg, iv dosed once daily measured on day 1 post dose; assay type: ADME, organism-based; design: dose 70 mg, route intravenous
[21] = Cmax in plasma of in […] infants/toddlers measured on day 1 post dose; assay type: ADME, organism-based; details: human
[22] = AUC (0 to 24 hrs) in 17 […] old infants/toddlers measured on day 1 post dose; assay type: ADME, organism-based; design: time < 24 hr; details: human, plasma
[23] = Cmax in plasma of in 10 years old infants/toddlers measured on day 4 post dose; assay type: ADME, organism-based; details: human
[24] = Cmax in plasma of 3-24 months old infants/toddlers at 50 mg/m'2, iv dosed once daily measured on day 1 post dose; assay type: ADME, organism-based; design: route intravenous; details: human
[25] = Cmax in plasma of 2-11 years old children at 50 mg/m'2, iv dosed once daily measured on day 4 post dose; assay type: ADME, organism-based; design: route intravenous; details: human
[26] = Cmax in plasma of adult human at 70 mg, iv dosed once daily measured on day 3 to 14 post dose; assay type: ADME, organism-based; design: dose 70 mg, route intravenous
[27] = Cmax in plasma of 12-17 years old adolescents at 50 mg/m'2, iv dosed once daily measured on day 1 post dose; assay type: ADME, organism-based; design: route intravenous; details: human
[28] = AUC (0 to 24 hrs) in 20 […] old infants/toddlers measured on day 1 post dose; assay type: ADME, organism-based; design: time < 24 hr; details: human, plasma
[29] = test system: Homo sapiens; experiment: Clearance in 2-11 years old children at 50 mg/m'2, iv dosed once daily measured on day 1 post dose; assay type: ADME, organism-based; details: in vivo
[30] = Cmax in plasma of in 17 […] old infants/toddlers measured on day 1 post dose; assay type: ADME, organism-based; details: human
[31] = Cmax in plasma of adult human at 50 mg, iv dosed once daily measured on day 3 to 14 post dose; assay type: ADME, organism-based; design: dose 50 mg, route intravenous
[32] = AUC (0 to 24 hrs) in infants/toddlers measured on day 4 post dose; details: human, plasma
[33] = Cmax in plasma in infants/toddlers measured on day 4 post dose; details: human
[34] = AUC (0 to 24 hrs) in adult human at 70 mg, iv dosed once daily measured on day 1 post dose; assay type: ADME, organism-based; design: dose 70 mg, time < 24 hr, route intravenous; details: plasma
[35] = AUC (0 to 24 hrs) in 17 […] old infants/toddlers measured on day 4 post dose; assay type: ADME, organism-based; design: time < 24 hr; details: human, plasma
[36] = test system: Homo sapiens; experiment: Clearance in 12-17 years old adolescents at 50 mg/m'2, iv dosed once daily measured on day 1 post dose; assay type: ADME, organism-based; details: in vivo
[37] = Cmax in plasma of 12-17 years old adolescents at 50 mg/m'2, iv dosed once daily measured on day 4 post dose; assay type: ADME, organism-based; design: route intravenous; details: human
[38] = Cmax in plasma of in 13 […] old infants/toddlers measured on day 1 post dose; assay type: ADME, organism-based; details: human
[39] = Cmax in plasma of in 20 […] old infants/toddlers measured on day 4 post dose; assay type: ADME, organism-based; details: human
Procedure, shortened: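 Infants/toddlers (10 to 24 months) with fever and neutropenia received caspofungin 50 mg/m2 once daily as a 1-h infusion. C1 is the observed plasma concentration at the end of the first (day 1) or fourth (day 4) infusion, sampled from 20 min before to 30 min after the end of infusion. Caspofungin was measured by HPLC with fluorescence detection.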

[40] = test system: Homo sapiens; experiment: Clearance in adult human at 50 mg, iv dosed once daily measured on day 1 post dose; assay type: ADME, organism-based; details: in vivo
[41] = species on record: Homo sapiens; experiment: (§1) Cmax in plasma of in 12 […] old infants/toddlers measured on day 4 post dose; assay type: ADME, organism-based; details: in vivo
[42] = as §1; assay type: ADME, organism-based; details: human, plasma
[43] = AUC (0 to 24 hrs) in adult human at 50 mg, iv dosed once daily measured on day 1 post dose; assay type: ADME, organism-based; design: time < 24 hr, dose 50 mg, route intravenous; details: plasma
[44] = Cmax in plasma of in 12 […] old infants/toddlers measured on day 1 post dose; assay type: ADME, organism-based; details: human
[45] = species on record: Homo sapiens; experiment: Clearance in 10 […] old infants/toddlers measured on day 1 post dose; assay type: ADME, organism-based; details: in vivo
[46] = AUC (0 to 24 hrs) in 2-11 years old children at 50 mg/m'2, iv dosed once daily measured on day 1 post dose; assay type: ADME, organism-based; design: time < 24 hr, route intravenous; details: human, plasma
[47] = Cmax in plasma of in 17 years old infants/toddlers measured on day 4 post dose; assay type: ADME, organism-based; details: human
[48] = AUC (0 to 24 hrs) in 12 […] old infants/toddlers measured on day 4 post dose; assay type: ADME, organism-based; design: time < 24 hr; details: human, plasma
[49] = AUC (0 to 24 hrs) in 10 […] old infants/toddlers measured on day 4 post dose; assay type: ADME, organism-based; design: time < 24 hr; details: human, plasma
[50] = AUC (0 to 24 hrs) in adult human at 70 mg, iv dosed once daily measured on day 3 to 14 post dose; assay type: ADME, organism-based; design: dose 70 mg, time < 24 hr, route intravenous; details: plasma
[51] = AUC (0 to 24 hrs) in infants/toddlers measured on day 1 post dose; details: human, plasma
[52] = AUC (0 to 24 hrs) in 10 […] old infants/toddlers measured on day 1 post dose; assay type: ADME, organism-based; design: time < 24 hr; details: human, plasma
[53] = test system: Homo sapiens; experiment: Cmin in plasma of 2-11 years old children at 50 mg/m'2, iv dosed once daily measured on day 1 post dose; assay type: ADME, organism-based; details: in vivo
[54] = AUC (0 to 24 hrs) in 3-24 months old infants/toddlers at 50 mg/m'2, iv dosed once daily measured on day 4 post dose; assay type: ADME, organism-based; design: time < 24 hr, route intravenous; details: human, plasma
[55] = Cmax in plasma of 2-11 years old children at 50 mg/m'2, iv dosed once daily measured on day 1 post dose; assay type: ADME, organism-based; design: route intravenous; details: human

For `CC[C@H](C)C[C@H](C)CCCCCCCCC(=O)N[C@H]1C[C@@H](O)[C@@H](NCCN)NC(=O)[C@@H]2[C@@H](O)CCN2C(=O)[C@H]([C@H](O)CCN)NC(=O)[C@H]([C@H](O)[C@@H](O)c2ccc(O)cc2)NC(=O)[C@@H]2C[C@@H](O)CN2C(=O)[C@H]([C@@H](C)O)NC1=O` [CASPOFUNGIN], the AUC(0-t) at 24 h [1] was 109 µg·h/mL, the CL [2] was 6.44 ml/min/m2 and the AUC(0-t) at 24 h [3] was 77.6 µg·h/mL. For the same molecule, the AUC at 24 h [4] was 117 µg·h/mL, the Cmax [5] was 21500 ng/mL and the Cmax [6] was 16900 ng/mL. The Cmax [7] was 17200 ng/mL, the AUC at 24 h [8] was 103 µg·h/mL and the CL [9] was 6.05 ml/min/m2. It also gave an AUC at 24 h [10] of 115 µg·h/mL, an AUC at 24 h [11] of 122 µg·h/mL and an AUC(0-t) at 24 h [12] of 120 µg·h/mL. It also gave a CL [13] of 5.2 ml/min/m2, a Cmax [14] of 14500 ng/mL and a CL [15] of 4.94 ml/min/m2. It also gave a Cmax [16] of 7670 ng/mL, a CL [17] of 5.98 ml/min/m2 and a CL [18] of 6.82 ml/min/m2. It also gave an AUC at 24 h [19] of 121 µg·h/mL, a Cmax [20] of 10000 ng/mL and a Cmax [21] of 13000 ng/mL. For the same molecule, the AUC(0-t) at 24 h [22] was 102 µg·h/mL, the Cmax [23] was 15200 ng/mL and the Cmax [24] was 17500 ng/mL. For the same molecule, the Cmax [25] was 15600 ng/mL, the Cmax [26] was 13300 ng/mL and the Cmax [27] was 8950 ng/mL. The AUC(0-t) at 24 h [28] was 97.4 µg·h/mL, the CL [29] was 7.78 ml/min/m2 and the Cmax [30] was 13900 ng/mL. The Cmax [31] was 9390 ng/mL, the AUC at 24 h [32] was 171 µg·h/mL and the Cmax [33] was 21300 ng/mL. It also gave an AUC(0-t) at 24 h [34] of 97.1 µg·h/mL, an AUC at 24 h [35] of 135 µg·h/mL and a CL [36] of 6.3 ml/min/m2. The Cmax [37] was 12900 ng/mL, the Cmax [38] was 15800 ng/mL and the Cmax [39] was 12100 ng/mL. For the same molecule, the CL [40] was 6.07 ml/min/m2, the Cmax [41] was 17960 ng/mL and the Cmax [42] was 15900 ng/mL. For the same molecule, the AUC(0-t) at 24 h [43] was 70.6 µg·h/mL, the Cmax [44] was 17500 ng/mL and the CL [45] was 4.37 ml/min/m2. The AUC(0-t) at 24 h [46] was 96.4 µg·h/mL, the Cmax [47] was 16400 ng/mL and the AUC at 24 h [48] was 122 µg·h/mL. It also gave an AUC at 24 h [49] of 114 µg·h/mL, an AUC at 24 h [50] of 154 µg·h/mL and an AUC(0-t) at 24 h [51] of 120 µg·h/mL. For the same molecule, the AUC(0-t) at 24 h [52] was 160 µg·h/mL, the Cmin [53] was 1090 ng/mL and the AUC at 24 h [54] was 130 µg·h/mL. The Cmax [55] was 14000 ng/mL.
